The source of these data is ChEMBL document CHEMBL1121539, “Antitumor structure-activity relations. Nitrosoureas vs. L-1210 leukemia” (J Med Chem, 1980).

In series [1] the test system is L1210. Briefly: Toxicity against L-1210 leukemia cells in mice after intraperitoneal administration, activity is expressed as LD10. As to conditions: mouse, in vivo, ip.
Series [2] deals with L1210. The series can be described thus: Tested for 3 log kill of leukemia cells. In kind it is functional, Mus musculus. The essentials: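 L-1210 leukemia cells (10^4) were inoculated intracerebrally into BDF2 mice, and drug was given intraperitoneally. The end point was the dose giving 3 log kill, expressed as log 1/C. The value comes from one or more individual experiments.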

Series [3] is described as follows: Partition coefficient (logP). The series is classed as physicochemical. As to conditions: octanol/water; read-out: logP. The essentials:
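Shake partitioning between octanol and distilled water gave log P. For carboxylate substituents, log P was taken in 0.1 N NaOH, with Na+ as counterion.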

`O=NN(CCCl)C(=O)NC1CCC(CC2CCC(NC(=O)N(CCCl)N=O)CC2)CC1` (centres undefined): in the series with L1210 [1], the log(1/LD10) turned out to be 0.283. For the same molecule, the “log(1/C)” value in the series on L1210 [2] is 1.36. Also, in series [3], the logP was 6.07.

In turn, `CC(NC(=O)N(CCCl)N=O)C(=O)O` (centres undefined) displayed a log(1/LD10) in the series on L1210 [1] of 0.511. For the same molecule, in the series on L1210 [2], the “log(1/C)” value is listed as 0.918. Further, the lipophilicity (logP) in series [3] came to 0.5.

In the series with L1210 [1], `O=NN(CCCl)C(=O)NC12CC3CC(CC(C3)C1)C2` gave a log(1/LD10) of 0.664. Further, the “log(1/C)” value with L1210 [2] worked out at 1.16. Besides, the logP in series [3] came out at 3.62.

With `NC(=O)N(CCCl)N=O`, the log(1/LD10) in the series on L1210 [1] is 1.43. In the series on L1210 [2], the “log(1/C)” value is 1.05. The lipophilicity (logP) in series [3] amounted to 0.57.

`CN(C(=O)N(CC/C=N/C(=O)N(CCCl)N=O)N=O)C1CCCCC1`: the log(1/LD10) in the series on L1210 [1] is -0.207. Also, the “log(1/C)” value in the series with L1210 [2] turned out to be 0.353. Also, the logP in series [3] was determined as 3.19.

As to `CC(C)C1CCC(NC(=O)N(CCF)N=O)CC1` (centres undefined), the log(1/LD10) with L1210 [1] came to 0.388. The “log(1/C)” value in the series on L1210 [2] is 1.05. Moreover, the logP in series [3] amounted to 3.67.

With `O=NN(CCF)C(=O)NC1CCC(NC(=O)N(CCCl)N=O)CC1` (centres undefined), in the series with L1210 [1], the log(1/LD10) is 0.595. Further, the “log(1/C)” value with L1210 [2] was found to be 1.37. Besides, the logP in series [3] was 2.41.

With `CCOC(=O)C1CCCC(NC(=O)N(CCCl)N=O)C1` (centres undefined), the log(1/LD10) in the series with L1210 [1] was found to be 0.786. For the same molecule, the “log(1/C)” value in the series on L1210 [2] came to 1.41. In addition, the log partition coefficient (logP) in series [3] was 2.2.

As to `CC(C)(NC(=O)N(CCCl)N=O)C(=O)O`, the log(1/LD10) with L1210 [1] is -0.049. Moreover, in the series with L1210 [2], the “log(1/C)” value was 0.591. Also, in series [3], the logP was 0.91.

`O=NN(CCCl)C(=O)N[C@H]1CC[C@@H](C(=O)O)CC1`: the log(1/LD10) in the series with L1210 [1] turned out to be 1.03. For the same molecule, the “log(1/C)” value in the series on L1210 [2] is given as 1.63. In addition, in series [3], the logP is 1.68.

In turn, `O=NN(CCCl)C(=O)N[C@H]1CC[C@@H](CC(=O)O)CC1` returned a log(1/LD10) in the series on L1210 [1] of 0.701. In addition, the “log(1/C)” value with L1210 [2] is reported as 1.35. In addition, the logP in series [3] was 2.22.

In the series with L1210 [1], `CO[C@H]1CC[C@@H](NC(=O)N(CCCl)N=O)CC1` had a log(1/LD10) of 0.819. Besides, in the series on L1210 [2], the “log(1/C)” value turned out to be 1.38. The logP in series [3] is 2.09.

`O=NN(CCCl)C(=O)N[C@@H]1CCCC[C@@H]1O` had a log(1/LD10) with L1210 [1] of 0.698. In the series with L1210 [2], the “log(1/C)” value is given as 1.32. For the same molecule, the logP in series [3] worked out at 1.75.

Molecule `CC(=O)O[C@@H]1[C@@H](OC(C)=O)[C@H](OC(C)=O)CO[C@H]1NC(=O)N(CCCl)N=O` returned a log(1/LD10) in the series with L1210 [1] of 1.25. Also, in the series on L1210 [2], the “log(1/C)” value amounted to 1.91. Besides, the logP in series [3] was found to be 0.82.

For `CC1SCC(NC(=O)N(CCCl)N=O)CS1` (centres undefined), the log(1/LD10) in the series on L1210 [1] was 1. In addition, the “log(1/C)” value in the series with L1210 [2] is listed as 1.61. Moreover, the logP in series [3] came out at 2.49.

`O=NN(CCF)C(=O)NC1C2CC3CC(C2)CC1C3` (centres undefined) had a log(1/LD10) with L1210 [1] of 0.592. The “log(1/C)” value with L1210 [2] is listed as 0.797. Moreover, in series [3], the logP amounted to 3.04.

Take `O=NN(CCCl)C(=O)NC1CCCCC1NC(=O)N(CCCl)N=O` (centres undefined): the log(1/LD10) in the series on L1210 [1] was 0.423. The “log(1/C)” value in the series with L1210 [2] came to 1.5. Also, the logP in series [3] amounted to 3.57.

In turn, `O=NN(CCCl)C(=O)NC1CCCC(C(=O)O)C1` (centres undefined) yielded a log(1/LD10) in the series on L1210 [1] of 0.912. Moreover, the “log(1/C)” value in the series with L1210 [2] is on record as 1.47. Also, the logP in series [3] was 1.86.

Molecule `O=NN(CCCl)C(=O)NC1C=CCCC1` (centres undefined) showed a log(1/LD10) in the series with L1210 [1] of 0.848. Besides, the “log(1/C)” value in the series on L1210 [2] stood at 1.16. In addition, the logP in series [3] was determined as 2.45.

With `O=NN(CCCl)C(=O)NC1CCSCC1`, the log(1/LD10) with L1210 [1] is 1.25. Further, in the series with L1210 [2], the “log(1/C)” value was found to be 2.1. In addition, in series [3], the logP worked out at 2.07.

As for `CCC1CCC(NC(=O)N(CCCl)N=O)CC1` (centres undefined), the log(1/LD10) in the series with L1210 [1] was determined as 0.445. In addition, the “log(1/C)” value in the series with L1210 [2] was found to be 1.27. Also, in series [3], the logP was 3.84.

Turning to `O=NN(CCCl)C(=O)NC1CCC(Br)CC1` (centres undefined), the log(1/LD10) in the series on L1210 [1] was 0.571. Besides, in the series with L1210 [2], the “log(1/C)” value is 1.24. Moreover, the logP in series [3] stood at 2.67.

`O=NN(CCCl)C(=O)NC1CCCC(NC(=O)N(CCCl)N=O)C1` (centres undefined) yielded a log(1/LD10) with L1210 [1] of 0.146. For the same molecule, in the series on L1210 [2], the “log(1/C)” value stood at 1.41. The lipophilicity (logP) in series [3] came to 2.74.
